PMC2225614 (The Journal of General Physiology, 2001)

Key:
rod CNG channels = conditions: ref Molokanova et al. 1999a; cited from earlier work
[1] = target: T1, α-subunit of the bovine retinal rod CNG channel (RETα) (Bos taurus, UniProt Q00194); type: biochemical; conditions: 10 μM Ni^2+; subsaturating cGMP (25 μM); steady state
T1 sequence (Q00194 1-690): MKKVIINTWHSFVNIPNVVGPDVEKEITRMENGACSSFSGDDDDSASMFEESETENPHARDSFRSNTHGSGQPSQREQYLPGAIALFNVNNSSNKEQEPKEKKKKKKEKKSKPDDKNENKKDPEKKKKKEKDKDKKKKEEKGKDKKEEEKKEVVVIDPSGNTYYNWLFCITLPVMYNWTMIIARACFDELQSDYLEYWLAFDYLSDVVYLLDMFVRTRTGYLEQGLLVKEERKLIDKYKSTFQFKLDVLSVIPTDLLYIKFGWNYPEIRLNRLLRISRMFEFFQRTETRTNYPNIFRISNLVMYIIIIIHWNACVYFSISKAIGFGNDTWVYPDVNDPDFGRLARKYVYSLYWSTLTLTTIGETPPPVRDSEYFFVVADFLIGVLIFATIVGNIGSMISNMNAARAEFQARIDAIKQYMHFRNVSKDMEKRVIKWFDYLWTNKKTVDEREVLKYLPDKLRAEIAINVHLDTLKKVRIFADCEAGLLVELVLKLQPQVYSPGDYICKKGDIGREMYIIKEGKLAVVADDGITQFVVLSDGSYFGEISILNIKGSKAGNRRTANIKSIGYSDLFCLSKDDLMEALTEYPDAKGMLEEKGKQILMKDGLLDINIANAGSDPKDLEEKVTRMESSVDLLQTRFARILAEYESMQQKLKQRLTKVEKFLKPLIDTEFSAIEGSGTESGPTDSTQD
Summary of the method: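 RETα was expressed in oocytes from 50 nl of 50 ng/μl RNA. Inside-out patches were held at −75 mV in symmetrical NaCl/EGTA/EDTA/HEPES, pH 7.5, with solution exchange within 50 ms. Current was normalized to Imax: residual current after 1 min preexposure then 2 mM cGMP, or steady-state current with compound added during 2 mM cGMP. Ki and Hill coefficient came from a modified Hill fit; τa from single-exponential fits; mean ± SEM.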

Row | Structure (SMILES) | effect on genistein's action on CNG channels (rod CNG channels) | effect of Ni^2+ on genistein inhibition [1]
1 | Nc1ncnc2c1ncn2[C@@H]1O[C@H](COP(=O)(O)OP(=O)(O)NP(=O)(O)O)[C@@H](O)[C@H]1O [AMP-PNP] | competitive inhibitor of genistein's action on CNG channels | –
2 | [Ni+2] [Ni^2+] | – | only reduces genistein inhibition
3 | O=CN/C=C/c1cc(O)ccc1O [erbstatin] | noncompetitively prevents genistein's effect on the channels | –
